C-LANA FP – KSHV C-LANA DNA binding inhibition. MBP-C-LANA/FAM-LBS DNA binding, fluorescence polarization. 340,000 tested, 0.078% active. inhibition, % at 9 µM;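 active means highest replicate inhibition at or above 60% at 9 µM, even if other replicates fall short; inactive means all replicates below 60% inhibition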
Keap1-Nrf2 PPI – inhibitors of human Keap1-Nrf2 protein-protein interaction; inhibition, % at 9.4 µM; 340,000 tested, 0.15% active; Keap1 Kelch-Nrf2 peptide fluorescence polarization, 1536-well; in the data active means inhibition above about 12%; inconclusive means no clear call, values can overlap the other calls; inactive means below about 7.3%;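 further: human Keap1 Kelch domain with fluorescein labeled Nrf2 9mer peptide probe; higher means more block of Keap1 binding to Nrf2 peptide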
Target sequence (Q14145 whole entry, looked up, the tested form may be a part): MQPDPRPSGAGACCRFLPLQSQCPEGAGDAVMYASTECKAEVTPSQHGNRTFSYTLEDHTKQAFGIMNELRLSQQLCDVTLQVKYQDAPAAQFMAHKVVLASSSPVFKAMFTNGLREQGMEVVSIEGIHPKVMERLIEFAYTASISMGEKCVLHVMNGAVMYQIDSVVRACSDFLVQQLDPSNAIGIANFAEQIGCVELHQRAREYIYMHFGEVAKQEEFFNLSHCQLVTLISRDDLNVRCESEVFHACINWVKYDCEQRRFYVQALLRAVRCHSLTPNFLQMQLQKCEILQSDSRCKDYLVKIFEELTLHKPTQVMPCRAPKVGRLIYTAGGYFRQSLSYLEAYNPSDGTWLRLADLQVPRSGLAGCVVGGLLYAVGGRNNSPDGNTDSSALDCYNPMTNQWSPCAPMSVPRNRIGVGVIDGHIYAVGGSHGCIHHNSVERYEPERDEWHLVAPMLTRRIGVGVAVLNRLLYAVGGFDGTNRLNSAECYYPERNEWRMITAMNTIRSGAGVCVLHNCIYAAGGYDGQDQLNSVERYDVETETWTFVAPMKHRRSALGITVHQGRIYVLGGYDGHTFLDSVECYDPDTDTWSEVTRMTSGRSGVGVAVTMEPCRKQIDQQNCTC
CAL PDZ FP-1 – blocks peptide binding to the human CAL PDZ domain. Q9HD26. purified CAL PDZ, TMR-peptide fluorescence polarization, 1 h. inhibition, % at 24.9 µM. 300,000 tested, 0.92% active. AID 602252;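 active means mean inhibition of at least 30% with at least half of replicates also reaching 30%; inconclusive means no clear call, values can overlap the other calls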
CaV13 ICDI inh – Primary screen for inhibitors of IQ motif and Ca2+-dependent inactivation inhibitor domain binding in CACNA1D, Förster resonance energy transfer in living cells, …; HEK cells, CFP/YFP FRET ICDI-IQ, plate reader, 10 min; percent FRET-ratio fall versus neutral wells; inhibition, % at 12.3 µM; 340,000 tested, 0.098% active; AID 743397;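 active means mean replicate inhibition of at least 30% and at least 1% of replicates passing that level; inconclusive means only one of the two criteria is met; inactive means neither criterion is met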
LANA-H2A inh – blocks KSHV LANA binding to histone H2A/H2B; Q9QR71; cell-free LANA-H2A/H2B peptide, fluorescence polarization; inhibition, % (test concentration not listed); 320,000 tested, 0.6% active; AID 2629; in the data active means inhibition mostly above about 10%, no sharp cut-off; inactive means mostly below about 6.7%
CAL PDZ FP-2 – blocks peptide binding to human CAL PDZ domain | Q9HD26 | purified CAL PDZ, TMR-peptide fluorescence polarization, 1 h | inhibition, % at 20 µM | 330,000 tested, 0.02% active | AID 504414;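 active means highest replicate inhibition of at least 40%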
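material = purified tagged CAL PDZ domain construct (CerCALP) | buffer or medium = sodium phosphate/NaCl buffer pH 7.4 with TCEP, IgG, Thesit | reagent = TMR-labelled reporter peptide T*-PRC34 bound in PDZ groove | incubation = 1 h room-temperature incubation prior to read | measured by = fluorescence polarization (mP) | evaluation = percent inhibition from loss of millipolarization | control set = unlabelled peptide and DMSO controls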
Of the large screens only hits and unclear results are named; the others gave an inactive call. In the library only some 1.5% were active in any assay of this set; here they are far more common.

CSc1nnc(Cc2cc(=O)[nH]c(=O)[nH]2)n1-c1cc(C)ccc1C	none
COc1ccc(C(=O)N2CCCC(CCC(=O)NCc3ccc(F)c(F)c3)C2)cc1F (centres undefined)	none
COCC(=O)N1CCC(Oc2ccc(C(=O)N(C)CCCC3CCCC3)cc2)CC1	LANA-H2A inh 16
O=C(CCNS(=O)(=O)c1ccc(Cl)cc1)OCC(=O)N1CCN(C(=O)c2ccco2)CC1	none (no result: C-LANA FP, Keap1-Nrf2 PPI)
N#Cc1ccc(OCCCN2CCC(C(O)(c3ccccc3)c3ccccc3)CC2)cc1	none (no result: C-LANA FP, Keap1-Nrf2 PPI, CAL PDZ FP-1, LANA-H2A inh, CAL PDZ FP-2)
Cc1cccc(C)c1NC(=O)c1nc(S(=O)(=O)Cc2ccccc2)ncc1Cl	none (no result: LANA-H2A inh)
CCN1CCN(Cc2ccc(NC(=O)c3cccc(-c4ccc5nc(NC(=O)C6CC6)sc5n4)c3)cc2C(F)(F)F)CC1	none (no result: C-LANA FP, Keap1-Nrf2 PPI, CAL PDZ FP-1, LANA-H2A inh, CAL PDZ FP-2)
COC(=O)CCCC1=CC2=C(c3ccccc3)C(=O)C(C)(OC(=O)C3CCCC3)C(=O)C2=CN1C1CC1 (centres undefined)	LANA-H2A inh 59
O=C(COC(=O)c1ccc2c(c1)OCO2)NCc1ccc(Cl)cc1	CAL PDZ FP-1 61.0 (no result: CAL PDZ FP-2)
C=CCn1c(O)c(/C=C2\C=NN=C2c2ccccc2)sc1=S	CAL PDZ FP-1 52
CCOc1ccc(NC(=O)CN2CCN(CC(=O)Nc3ccc(OC)cc3OC)CC2)cc1	none (no result: CAL PDZ FP-2)
Cc1ccc(N(Cc2ccccc2)C(=O)c2cc(S(=O)(=O)N3CCOCC3)ccc2F)cc1	none
CN(Cc1ccccc1)C(=O)c1cccc(NC(=O)Cc2cccc(NC(=O)C3CCN(C(=O)CCc4ccccc4)CC3)c2)c1	none (no result: C-LANA FP, Keap1-Nrf2 PPI, CAL PDZ FP-1, LANA-H2A inh, CAL PDZ FP-2)
CSCCC(NC(=O)c1ccco1)C(=O)NCCc1ccc(Cl)cc1 (centres undefined)	CAL PDZ FP-1 100.1 (no result: LANA-H2A inh)
C#CCOCCOCCOCCNc1nc(N2CCN(C(=O)[C@H](CCC(=O)O)n3cc(C(N)CC(C)C)nn3)CC2)nc(N2CCN(C(=O)[C@H](Cc3ccc(O)cc3)n3cc(C(N)[C@H](C)CC)nn3)CC2)n1 (some centres undefined)	none (no result: C-LANA FP, Keap1-Nrf2 PPI, CAL PDZ FP-1, CaV13 ICDI inh, CAL PDZ FP-2)
O=C(CCc1nnc2ccc(NCc3ccco3)nn12)Nc1ccccc1F	none
Cc1cc(NS(=O)(=O)c2c(C(=O)N3CCOCC3)c(C)n(C)c2C)ccc1Br	CAL PDZ FP-1 78
O=C(NCC1CCN(C(=O)C(=O)c2cccs2)CC1)c1cccnc1	none (no result: C-LANA FP, Keap1-Nrf2 PPI, CAL PDZ FP-1, LANA-H2A inh, CAL PDZ FP-2)
O=C1CCNc2ccc(-c3ccccc3)cc21	C-LANA FP 84, Keap1-Nrf2 PPI 24
COC(=O)c1ccc(OCc2nn[nH]n2)cc1	CAL PDZ FP-1 61
Cc1ccc(-c2nnc(SCC(=O)N/N=C/c3ccc(C(=O)O)cc3)n2C2CCCCC2)cc1	LANA-H2A inh 12
CN(c1ccccc1)S(=O)(=O)c1ccc(C(=O)N2CCN(c3ccccc3)CC2)cc1	none (no result: C-LANA FP, Keap1-Nrf2 PPI, CAL PDZ FP-1, LANA-H2A inh, CAL PDZ FP-2)
Cc1ccc(NC(=O)CN2C(=O)S/C(=C\c3ccccn3)C2=O)cc1	CAL PDZ FP-1 85
C/C(=N/NC(=O)c1ccncc1)c1cc2ccc(O)cc2oc1=O	C-LANA FP 75, CaV13 ICDI inh inconclusive, LANA-H2A inh 87
Cc1onc(-c2c(Cl)cccc2Cl)c1C(=O)N1CCN(c2ccccc2)CC1	none
O=C(O)c1cccc(-n2cccc2/C=C2/NC(=O)N(c3cccc(Cl)c3)C2=O)c1	none
COc1cccc(CN(c2ccc3c(c2)CCC3)S(=O)(=O)c2ccc(-n3cnnn3)c(OC)c2)c1	CAL PDZ FP-1 42.4
COCCCNC(=O)CN(c1cc(OC)ccc1OC)S(=O)(=O)c1ccccc1	LANA-H2A inh 18.7
CN(C)S(=O)(=O)N1CCN(c2ccc([N+](=O)[O-])c(NC3CC3)c2)CC1	none
Cc1cc(C)c(/C=N/NC(=O)c2nnn(-c3nonc3N)c2CN2CCC(C)CC2)c(C)c1	CAL PDZ FP-1 37.7
CCCc1nnc(NS(=O)(=O)c2ccc(OC)cc2)s1	LANA-H2A inh 15.3
Cc1nnc(SCC(N)=O)n1CCc1ccccc1	none
N#Cc1ccccc1NC(=O)CSc1nnc(-c2ccncc2)o1	LANA-H2A inh 13.3
Oc1cc2c(cc1O)[C@H]1c3ccc(O)c(O)c3OC[C@@]1(O)C2	none (no result: CAL PDZ FP-1)
CNc1c2cccc(C)c2nc2c(C(=O)NCCN(C)C)cccc12	C-LANA FP 61 (no result: LANA-H2A inh)
